According to ChEMBL document CHEMBL3286391, “High content screening of diverse compound libraries identifies potent modulators of tubulin dynamics” (ACS Med Chem Lett, 2014):
Activity calls are given as the source filed them. No cut-off for these calls is given here.

Columns and labels:
U2OS [1] = test: Induction of mitotic arrest in human U2OS cells assessed as mitotic index after 20 hrs by microscopic analysis
U2OS [2] = test: Growth inhibition of human U2OS cells after 72 hrs by sulforhodamine B assay; type: functional
Procedure, shortened: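 GI50 in U2OS cells. Mean of at least two independent experiments, each in triplicate.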

Sus scrofa [3] = species: Sus scrofa; test: Inhibition of porcine alpha/beta tubulin polymerization at 10 uM after 1 hr by spectrophotometric analysis
Procedure, shortened: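 Tubulin (3 mg/mL) incubated with compound (10 μM) and GTP at 37 °C for 1 h to monitor polymerization.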

Sus scrofa [4] = species: Sus scrofa; test: Displacement of colchicine from porcine alpha/beta tubulin assessed as decrease in colchicine fluorescence intensity at 5 to 20 uM after 1 hr by spectrophotometric analysis relative to control
Procedure, shortened: (§1)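 Colchicine (3 μM), tubulin (3 μM) and compound incubated 1 h at 37 °C. Colchicine fluorescence intensity read at ex/em 365/435 nm. Nocodazole served as positive control. Mean ± s.e.m. of one experiment run in triplicate.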

[5] = Stability of the compound; type: physicochemical
Sus scrofa [6] = species: Sus scrofa; test: Displacement of BODIPY-FL-vinblastine from porcine alpha/beta tubulin at 20 to 60 uM after 20 hrs by fluorescence polarization assay
Procedure, shortened: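 Fluorescence polarization assay with FL-BODIPY-vinblastine tracer (2 μM) and tubulin (2 μM). Unlabeled vinblastine served as positive control. Ex/em 485/520 nm. Mean ± s.e.m. of one experiment run in triplicate.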

Tubulin (Homo sapiens) = Tubulin (Homo sapiens) (UniProt P68371+Q9H4B7+P0DPH7+P68366+Q13509+Q71U36+P04350+Q3ZCM7+P07437+P68363+Q9BQE3+Q6PEY2+Q13885+Q9BVA1+Q9BUF5); test: Binding affinity to tubulin in human U2OS cells assessed as disruption of tubulin network at 100 nM after 20 hrs by DAPI staining-based confocal microscopic analysis; type: cell-based
Procedure, shortened: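 U2OS cells treated with compound, then stained with DAPI and an α-tubulin antibody. Tubulin network imaged by confocal microscopy.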

[7] = Solubility of the compound; type: physicochemical
Sus scrofa [8] = species: Sus scrofa; test: Displacement of colchicine from porcine alpha/beta tubulin assessed as decrease in colchicine fluorescence intensity after 1 hr by spectrophotometric analysis
Procedure, shortened: as §1

U2OS [9] = test: Induction of mitotic arrest in human U2OS cells assessed as mitotic index after 72 hrs by microscopic analysis; type: functional, cell-based; settings: in the assay text read “after 20 hrs” for “after 72 hrs”
Procedure, shortened: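 Phenotypic high content assay in U2OS osteosarcoma cells. Cells stained for phosphorylated histone H3 (mitotic marker) and Hoechst, imaged on an automated high content microscope. An algorithm scores the percentage of cells arrested in mitosis. MI EC50 is the mean of at least two independent experiments, each in triplicate.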

U2OS [10] = test: Induction of mitotic arrest in human U2OS cells at 50 uM after 72 hrs by microscopic analysis relative to control; type: functional; settings: in the assay text read “after 20 hrs” for “after 72 hrs”
Procedure, shortened: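 Primary screen in U2OS cells at a single 50 μM concentration, in triplicate. Cells stained for phospho-histone H3 with Hoechst counterstain and imaged by automated high content microscopy. Percentage of mitotically arrested cells calculated by algorithm.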

[11] = Solubility of the compound at >1 uM; type: physicochemical

EC50 (U2OS [1])	GI50 (U2OS [2])	SMILES	other results
> 20 µM		O=C(Cc1ccc(-c2ccc(C(=O)O)cc2)cc1)NCc1ccco1	
> 40 µM		O=C(NCc1ccco1)c1ccccc1-c1ccccc1	
0.34 µM	0.1 µM	Cc1ccc(-c2ccc(CC(=O)NCc3ccco3)cc2)cc1F	
0.076 µM	0.024 µM	CC(=O)c1ccc(-c2ccc(CC(=O)NCc3ccco3)cc2)cc1	
> 40 µM		O=C(NCc1ccco1)c1ccc(C(=O)c2ccccc2)cc1	
1.9 µM		COc1ccc(CNC(=O)Cc2ccc(-c3ccccc3)cc2)cc1	
0.073 µM	0.024 µM	COC(=O)c1ccc(-c2ccc(CC(=O)NCc3ccco3)cc2)cc1	
> 40 µM		CC(C)CNC(=O)Cc1ccc(-c2ccccc2)cc1	
0.144 µM	0.031 µM	O=C(Cc1ccc(-c2ccc3c(c2)OCO3)cc1)NCc1ccco1	
16.6 µM		O=C(Cc1ccc(-c2ccccc2)cc1)NCc1ccncc1	
0.101 µM	0.046 µM	CC(C)CNC(=O)c1ccc(-c2ccc(CC(=O)NCc3ccco3)cc2)cc1	
> 40 µM		O=C(NCc1ccco1)c1cc2ccccc2o1	
9.7 µM		O=C(Cc1ccc(-c2ccccc2)cc1)NCc1ccccn1	
4.83 µM		C[C@@H](NC(=O)Cc1ccc(-c2ccccc2)cc1)c1ccccc1	
0.526 µM	0.111 µM	N#Cc1ccc(-c2ccc(CC(=O)NCc3ccco3)cc2)cc1	inhibition (Sus scrofa [3]): Active
0.25 µM		O=C(Cc1ccc(-c2ccccc2)cc1)NCc1ccccc1	

EC50 (U2OS [1])	GI50 (U2OS [2])	SMILES	other results
0.081 µM	0.027 µM	COC(=O)c1ccc(-c2ccc(CC(=O)NCc3ccccc3)cc2)cc1	
12.9 µM		O=C(Cc1ccc2ccccc2c1)NCc1ccco1	
0.49 µM	0.12 µM	CC(=O)Nc1cccc(-c2ccc(CC(=O)NCc3ccco3)cc2)c1	
0.051 µM	0.021 µM	CNC(=O)c1ccc(-c2ccc(CC(=O)NCc3ccco3)cc2)cc1	inhibition (Sus scrofa [3]): Active; Imax (Sus scrofa [4]): 45%; Stability [5]: Stable; inhibition (Sus scrofa [6]): inactive; Activity (Tubulin (Homo sapiens)): Active; solubility [7]: soluble; inhibition (Sus scrofa [8]): Dose-dependent effect
> 40 µM		O=C(Cc1ccc(-c2ccccc2)cc1)NCc1cccc(Br)c1	inhibition (Sus scrofa [3]): inactive
> 40 µM		COc1cc(-c2ccc(CC(=O)NCc3ccco3)cc2)cc(OC)c1OC	
> 40 µM		C[C@H](NC(=O)Cc1ccc(-c2ccccc2)cc1)c1ccccc1	
	0.12 µM	O=C(Cc1ccc(-c2ccc(OC(F)(F)F)cc2)cc1)NCc1ccco1	
29.9 µM		CN(Cc1ccccc1)C(=O)Cc1ccc(-c2ccccc2)cc1	
> 40 µM		O=C(Cc1ccc(-c2ccccc2)cc1)Nc1ccccc1	
0.51 µM	0.15 µM	O=C(Cc1ccc(-c2ccccc2)cc1)NCc1ccco1	inhibition (Sus scrofa [3]): Active; inhibition (U2OS [9]): Dose-dependent effect; Activity (U2OS [10]): 40%
12.9 µM		CC(=O)c1ccccc1-c1ccc(CC(=O)NCc2ccco2)cc1	
1.17 µM	0.603 µM	COc1c(C)cc(-c2ccc(CC(=O)NCc3ccco3)cc2)cc1C	
> 40 µM		O=C(NCc1ccco1)c1cnc2ccccc2c1	
> 40 µM		O=C(NCc1ccco1)c1ccc(-c2ccccc2)cc1	
0.028 µM	0.011 µM	CC(=O)c1ccc(-c2ccc(CC(=O)NCc3ccccc3)cc2)cc1	solubility [11]: Insoluble; Activity (Tubulin (Homo sapiens)): Active

SMILES	EC50 (U2OS [1])	GI50 (U2OS [2])	other results
COC(=O)Nc1nc2cc(C(=O)c3cccs3)ccc2[nH]1 [NOCODAZOLE]	0.05 µM		inhibition (Sus scrofa [3]): Active; Imax (Sus scrofa [4]): 85%
